For assay [1], the system named is NCI-H23. Description: Down regulation of FOSL1 gene expression in human NCI-H23 cells at 500 nM measured after 3 to 24 hrs by qPCR analysis. It counts as functional, cell-based. The note with it: time 3-24 hrs. Put shortly:
(§1)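 H23 cells were grown in RPMI-1640 with 10% FBS and plated 48 h before treatment at 170,000 cells/ml. Medium was replaced with fresh medium containing 500 nM JQ1 or matched DMSO, and cells were harvested at 3, 6, 12 and 24 h. Total RNA was extracted with TRIzol and assayed by SYBR qPCR (40 cycles). Expression was normalized to GAPDH and compared with DMSO. There were three biological replicates, each run in duplicate twice.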
For orientation: Real-time PCR tracks product formation cycle by cycle.

Assay [2] concerns NCI-H23. Description: Effect in H3K27ac global level in human NCI-H23 cells at 500 nM incubated for 24 hrs by Chip-seq assay. It counts as functional, cell-based.
Assay [3] has as its system NCI-H23. The assay is described as follows: Effect in H4K5acK8ac subpopulation level in human NCI-H23 cells at 500 nM incubated for 24 hrs by Chip-seq assay. It counts as functional. Put shortly:
(§2)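 H23 cells received 500 nM JQ1 or DMSO for 24 h and then underwent formaldehyde crosslinking. For spike-in ChIP-seq, H23 chromatin was mixed with Drosophila chromatin at 400:1 for H4K5acK8ac or 600:1 for BRD2, adding anti-H2Av antibody. Reads were normalized to Drosophila counts, with two biological replicates. Signals were averaged over peaks from untreated cells, and differential H4K5acK8ac peaks were called at FDR <0.05.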

The test system of assay [4] is NCI-H23. Description: Down regulation of FOSL1 protein expression in human NCI-H23 cells at 500 nM measured after 3 to 24 hrs by […]. Type of assay: functional, cell-based. The note with it: time 3-24 hrs.
The test system of assay [5] is NCI-H23. The assay is described as follows: Down regulation of BRD4 gene expression in human NCI-H23 cells at 500 nM measured after 3 to 24 hrs by qPCR analysis. It counts as functional, cell-based. The note with it: time 3-24 hrs. Put shortly:
as §1

The subject of assay [6] is NCI-H23. The assay is described as follows: Effect in H4K5acK8ac global level Promoter region in human NCI-H23 cells at 500 nM incubated for 24 hrs by Chip-seq assay. It counts as functional, cell-based. Put shortly: as §2
Assay [7] concerns NCI-H23. Description: Down regulation of BRD2 gene expression in human NCI-H23 cells at 500 nM measured after 3 to 24 hrs by qPCR analysis. It counts as functional, cell-based. The note with it: time 3-24 hrs. Put shortly: as §1
The subject of assay [8] is NCI-H23. The assay is described as follows: Down regulation of BCL2 gene expression in human NCI-H23 cells at 500 nM measured after 3 to 24 hrs by qPCR analysis. As to conditions: time 3-24 hrs. Type of assay: functional, cell-based. Put shortly:
as §1

Assay [9] relates to NCI-H23. Description: Effect in H3K27ac subpopulation level in human NCI-H23 cells at 500 nM incubated for 24 hrs by Chip-seq assay. Type of assay: functional, cell-based.
The test system of assay [10] is NCI-H23. Description: Down regulation of WNT2 gene expression in human NCI-H23 cells at 500 nM measured after 3 to 24 hrs by qPCR analysis. Type of assay: functional, cell-based. The note with it: time 3-24 hrs. Put shortly: as §1
For assay [11], the system named is NCI-H23. Description: Down regulation of WNT5A-2 gene expression in human NCI-H23 cells at 500 nM measured after 3 to 24 hrs by qPCR analysis. It counts as functional, cell-based. The note with it: time 3-24 hrs. An outline of the steps: as §1
In assay [12] the test system is NCI-H23. Description: Upregulation of MYC gene expression in human NCI-H23 cells at 500 nM measured after 3 to 24 hrs by qPCR analysis. The note with it: time 3-24 hrs. Type of assay: functional, cell-based. An outline of the steps:
as §1

Assay [13] concerns NCI-H23. The assay is described as follows: Down regulation of CFLAIR gene expression in human NCI-H23 cells at 500 nM measured after 3 to 24 hrs by qPCR analysis. It counts as functional, cell-based. The note with it: time 3-24 hrs. An outline of the steps: as §1
In assay [14] the test system is NCI-H23. The assay is described as follows: Effect on CTNNB1 gene expression in human NCI-H23 cells at 500 nM measured after 3 to 24 hrs by qPCR analysis. As to conditions: time 3-24 hrs. Type of assay: functional, cell-based. An outline of the steps: as §1
The test system of assay [15] is NCI-H23. Description: Induction of apoptosis in human NCI-H23 cells at 5 to 5000 nM incubated for 24 hsr by Green Apoptosis assay. It counts as functional, cell-based. The note with it: dose 5-5000 nM, time 24.0 hrs. An outline of the steps:
(§3)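 RFP-labelled H23 cells were seeded at 8,000 cells/well one day ahead and given JQ1 at 5, 50, 500, 1,000 or 5,000 nM. For apoptosis, Caspase-3/7 Green reagent (DEVD–NucView488) was added with the drug. Plates were imaged hourly for 24 h. Red (proliferating) or green (apoptotic) objects were counted per image and expressed as fold change versus 0 h.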

For assay [16], the system named is NCI-H23. The assay is described as follows: Effect in H4K5acK8ac global level enhancer region in human NCI-H23 cells at 500 nM incubated for 24 hrs by Chip-seq assay. Type of assay: functional, cell-based. An outline of the steps: as §2
Assay [17] deals with NCI-H23. The assay is described as follows: Antiproliferation activity against human NCI-H23 cells assessed as decrease in cell proliferation at 5 to 5000 nM incubated for 24 hrs by Green Apoptosis Assay. The note with it: dose 5-5000 nM. It counts as functional, cell-based. An outline of the steps:
as §3

In assay [18] the test system is NCI-H23. The assay is described as follows: Effect in H4K5acK8ac global level super enhancer region in human NCI-H23 cells at 500 nM incubated for 24 hrs by Chip-seq assay. It counts as functional, cell-based. Put shortly:
as §2

The target of assay [19] is Bromodomain-containing protein 2 (Homo sapiens) (UniProt P25440). As to conditions: NCI-H23, dose 500.0 nM, time 24.0 hrs.

The record followed here is ChEMBL document CHEMBL5712900, “JQ1 affects BRD2-dependent and independent transcription regulation without disrupting H4-hyperacetylated chromatin states” (2018).

Activity calls are given as the source filed them. The rule behind the calls is not given here.

Bromodomain-containing protein 2 (Homo sapiens), sequence (P25440 whole entry, looked up): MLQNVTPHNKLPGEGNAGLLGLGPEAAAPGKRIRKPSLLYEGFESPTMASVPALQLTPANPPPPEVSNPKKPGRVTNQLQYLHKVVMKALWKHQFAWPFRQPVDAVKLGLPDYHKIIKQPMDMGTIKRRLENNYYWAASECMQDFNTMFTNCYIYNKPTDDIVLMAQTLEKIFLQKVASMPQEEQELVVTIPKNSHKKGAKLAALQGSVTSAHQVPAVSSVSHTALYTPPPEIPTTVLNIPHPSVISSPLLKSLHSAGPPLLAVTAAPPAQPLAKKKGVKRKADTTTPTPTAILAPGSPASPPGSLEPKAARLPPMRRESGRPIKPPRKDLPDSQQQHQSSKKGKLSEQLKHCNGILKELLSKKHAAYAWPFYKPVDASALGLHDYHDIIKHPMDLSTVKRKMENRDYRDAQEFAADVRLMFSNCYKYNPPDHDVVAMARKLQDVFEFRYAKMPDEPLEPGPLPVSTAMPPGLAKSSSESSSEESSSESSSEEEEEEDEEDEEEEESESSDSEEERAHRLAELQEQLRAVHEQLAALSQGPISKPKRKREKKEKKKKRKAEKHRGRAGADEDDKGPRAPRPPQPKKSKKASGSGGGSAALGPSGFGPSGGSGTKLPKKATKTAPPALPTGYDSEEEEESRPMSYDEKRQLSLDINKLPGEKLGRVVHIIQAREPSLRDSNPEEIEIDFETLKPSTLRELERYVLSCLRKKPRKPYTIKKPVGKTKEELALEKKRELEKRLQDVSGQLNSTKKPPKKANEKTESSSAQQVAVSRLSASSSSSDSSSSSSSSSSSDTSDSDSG

As for `Cc1sc2c(c1C)C(c1ccc(Cl)cc1)=N[C@@H](CC(=O)OC(C)(C)C)c1nnc(C)n1-2`, the outcome in assay [1], in assay [4], in assay [8], in [9], in [10] and in assay [11] was Active. Further, the outcome in [12], in assay [13], in assay [14], in [15] and in assay [17] was Active. In addition, the result in [2], in [5], in [6], in assay [7], in [16] and in [18] was inactive. The “fold change (FC)” value in assay [3] was determined as 2. This compound returned an inhibition in assay [19] of 100%.

By inhibition is commonly meant the relative decrease from the control value, in per cent.
